SMARCA2 activ: activators of SMARCA2 function. actives 1% (n = 370,000). MG213 cells, MMTV-luciferase reporter, dexamethasone, overnight. activation, % at 9.1 µM; in the data active = activation above about 7.8%
SR-BI DiI-HDL act: enhances SR-BI lipid uptake from DiI-HDL; CHO ldlA[mSR-BI] cells, DiI-HDL uptake fluorescence, 3 h; 100 = double the neutral-control signal; activation, % at 12.5 µM; actives 0.096% (n = 320,000);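 active = mean replicate activation of at least 60% and every replicate at or above 60%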
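system = CHO ldlA[mSR-BI] cells, LDL receptor-null, SR-BI overexpressing | medium = Ham's F12 with 0.5% BSA, HEPES 25 mM, pH 7.4 | probe or stimulus = DiI-HDL 10 µg/mL | compound dosing = single-point compound dose | incubation = compound exposure 3 h, 37 °C | technique = DiI fluorescence, bottom read | read-out = cell-associated DiI fluorescence as measure of HDL uptake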
Vif inh: HIV Vif inhibition | actives 0.35% (n = 340,000) | inhibition, % at 7.49 µM | AID 602346 | HEK293T cells, Vif self-association by quenched fluorescence, imaging, 24 h; in the data active = inhibition above about 50%, passing the limit was not always enough
SR-BI DiI inh: mouse SR-BI HDL lipid transfer inhibition; Q61009; ldlA[mSR-BI] CHO cells, DiI-HDL uptake fluorescence, 3 h; actives 0.96% (n = 320,000); inhibition, % at 12.5 µM; AID 488896;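 active = mean replicate inhibition of at least 70% and a set share of replicates each scoring 70 or more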
Target sequence (Q61009 whole entry, looked up): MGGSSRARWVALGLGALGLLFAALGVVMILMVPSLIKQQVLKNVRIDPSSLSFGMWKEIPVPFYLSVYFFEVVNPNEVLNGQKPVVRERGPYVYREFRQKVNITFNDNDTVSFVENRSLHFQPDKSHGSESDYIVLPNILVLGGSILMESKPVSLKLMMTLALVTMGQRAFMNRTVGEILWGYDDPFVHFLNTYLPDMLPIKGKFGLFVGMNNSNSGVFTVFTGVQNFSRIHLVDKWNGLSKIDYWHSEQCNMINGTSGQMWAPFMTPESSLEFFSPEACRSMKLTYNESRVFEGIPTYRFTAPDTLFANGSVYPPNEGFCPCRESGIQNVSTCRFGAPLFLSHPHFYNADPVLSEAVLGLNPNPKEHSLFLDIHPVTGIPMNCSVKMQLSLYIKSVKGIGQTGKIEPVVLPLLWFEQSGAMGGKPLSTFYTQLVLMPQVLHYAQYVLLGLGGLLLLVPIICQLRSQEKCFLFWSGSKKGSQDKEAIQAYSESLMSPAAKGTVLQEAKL
H9c2 TAG inh: inhibitors of triacylglycerol accumulation; H9c2 cells, Nile Red lipid (TAG) fluorescence; cells loaded with 200 µM oleic acid; inhibition, % at 12.5 µM; actives 0.66% (n = 230,000); AID 651582;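 active = pattern-corrected inhibition of lipid staining of at least 50% with the nuclear-stain viability signal not falling by more than 50%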
A number is an active result; ! = not confirmed by another sample. Hits are enriched below; roughly 2.5% of the tested compounds scored in any of these assays.

For O=C(OCc1cn(Cc2ccc(C(F)(F)F)cc2)nn1)N1CCOCC1 the results were SMARCA2 activ inactive.
`COc1cccc(/C=N/n2c(=S)n(C)c3ccccc32)c1OC` gave SMARCA2 activ inactive, SR-BI DiI-HDL act inactive, Vif inh inactive, SR-BI DiI inh inactive and H9c2 TAG inh inactive.
For C[C@@H]1CN([C@@H](C)CO)C(=O)CCCn2cc(nn2)CO[C@H]1CN(C)C(=O)CCCN(C)C the results were SMARCA2 activ inactive, Vif inh inactive and H9c2 TAG inh inactive.
For Cc1cccc(NC(=O)c2ccc(NC(=O)c3ccccc3Br)cc2)c1 the results were SMARCA2 activ inactive, SR-BI DiI-HDL act inactive, Vif inh inactive and SR-BI DiI inh 71.9.
Screening COc1ccc(NC(=O)c2cc(-c3ccncc3)nc3ccccc23)c(OC)c1 returned SMARCA2 activ inactive, SR-BI DiI-HDL act inactive, Vif inh inactive, SR-BI DiI inh inactive and H9c2 TAG inh inactive.
Screening COc1ccc(OC)c(NC(=O)C2CCN(C(=O)C3CC(=O)N(c4ccc(C)cc4)C3)CC2)c1 (stereo unspecified) returned SMARCA2 activ inactive and Vif inh inactive.
Screening COc1cc(NC(=O)c2cc([N+](=O)[O-])ccc2N2CCOCC2)ccc1NC(=O)c1ccco1 returned SMARCA2 activ inactive, SR-BI DiI-HDL act inactive, Vif inh inactive, SR-BI DiI inh 80 and H9c2 TAG inh inactive.
For C/C(N)=C(/C#N)C(=O)COC(=O)Cc1coc2ccc3ccccc3c12 the results were SMARCA2 activ inactive, SR-BI DiI-HDL act inactive, Vif inh inactive, SR-BI DiI inh inactive and H9c2 TAG inh inactive.
`Cc1nc(NC(=O)c2ccccc2)sc1-c1csc(NCc2ccccc2)n1` gave SMARCA2 activ inactive, SR-BI DiI-HDL act inactive, Vif inh inactive, SR-BI DiI inh inactive and H9c2 TAG inh inactive.
COc1cc(-c2nnc3sc(C4CCCCC4)nn23)cc(OC)c1OC was read as SR-BI DiI-HDL act inactive, Vif inh inactive, SR-BI DiI inh inactive and H9c2 TAG inh inactive.
Screening O=C(Nc1ccccc1)c1ccccc1OCc1ccc(F)cc1 returned SMARCA2 activ inactive, SR-BI DiI-HDL act inactive, Vif inh inactive, SR-BI DiI inh 74 and H9c2 TAG inh inactive.
`O=C(Nc1ccccc1C(=O)Nc1ccc(F)cc1)c1ccco1` gave SMARCA2 activ inactive, SR-BI DiI-HDL act inactive, Vif inh inactive, SR-BI DiI inh 75 and H9c2 TAG inh inactive.
`Cc1ccc(-c2cc(C(=O)Nc3cc(C)on3)c3ccccc3n2)c(C)c1` gave SMARCA2 activ inactive, SR-BI DiI-HDL act inactive, Vif inh inactive, SR-BI DiI inh 78 and H9c2 TAG inh inactive.
For CN(C)CCN(C(=O)c1ccc2c(c1)OCCO2)c1nc2cc3c(cc2s1)OCO3 the results were SMARCA2 activ inactive, SR-BI DiI-HDL act inactive, Vif inh inactive, SR-BI DiI inh inactive and H9c2 TAG inh inactive.
c1ccc(Cn2c(CNc3nc4ccccc4n3CCN3CCCCC3)nc3ccccc32)cc1 was read as SMARCA2 activ inactive, SR-BI DiI-HDL act inactive, Vif inh inactive and SR-BI DiI inh inactive.
`Cc1c(-c2nc3ccccc3[nH]2)cnn1C` gave SMARCA2 activ inactive, SR-BI DiI-HDL act inactive, Vif inh inactive, SR-BI DiI inh inactive and H9c2 TAG inh inactive.
Oc1ccc(/C=C/c2ccc3cccc(O)c3n2)cc1Br was read as SMARCA2 activ inactive, SR-BI DiI-HDL act inactive, Vif inh inactive and SR-BI DiI inh inactive.
Screening CCOc1cc(/C=C/c2nc3ccccc3c(=O)[nH]2)ccc1O returned SMARCA2 activ inactive, SR-BI DiI-HDL act inactive, Vif inh inactive and SR-BI DiI inh inactive.
Screening CCN(CC)c1ccc(/C=N/NC(=O)c2ccoc2C)c(O)c1 returned SMARCA2 activ inactive, SR-BI DiI-HDL act inactive, Vif inh inactive, SR-BI DiI inh 100 and H9c2 TAG inh inactive.
Screening O=C(NCc1ccccc1)[C@@H]1CCCN1C(=O)[C@H]1CCCN1C(=O)c1ccc(OC(F)(F)F)cc1 returned SMARCA2 activ inactive.
COc1c(C(=O)Nc2ccc3[nH]c(=O)[nH]c3c2)cc2ccccc2c1Br was read as SMARCA2 activ inactive, SR-BI DiI-HDL act inactive, Vif inh inactive, SR-BI DiI inh 78 and H9c2 TAG inh inactive.
Screening Cc1ccc(NC(=O)/C=C/C(=O)O)c([N+](=O)[O-])c1 returned SMARCA2 activ 7.8, SR-BI DiI-HDL act inactive, Vif inh inactive and SR-BI DiI inh inactive.
For NCCCC[C@H](N[C@@H](CCc1ccccc1)C(=O)O)C(=O)N1CCC[C@H]1C(=O)O the results were SMARCA2 activ inactive, SR-BI DiI-HDL act inactive, Vif inh 78.6!, SR-BI DiI inh inactive and H9c2 TAG inh inactive.
Screening CCOC(=O)CC[C@@]1(C(=O)OCC)C[C@@H](CC(=O)N2CCCC2)C(=O)N2CCCC=C21 returned SMARCA2 activ inactive.
For COc1ccc(NC(=O)c2cc(CC(C)C)nc3ccccc23)cc1 the results were SMARCA2 activ inactive, SR-BI DiI-HDL act inactive, Vif inh inactive, SR-BI DiI inh 76 and H9c2 TAG inh inactive.
Screening Cc1cc(NC(=O)/C=C/c2cccc(F)c2)n(-c2nc3ccccc3[nH]2)n1 returned SMARCA2 activ inactive, SR-BI DiI-HDL act inactive, Vif inh inactive and SR-BI DiI inh 95.
COc1ccccc1Nc1nc(N)nc(CCl)n1 was read as SMARCA2 activ inactive, SR-BI DiI-HDL act inactive, Vif inh inactive, SR-BI DiI inh inactive and H9c2 TAG inh inactive.
For Cc1ccc(C(=O)N/C(=C\c2ccc(-c3cccc([N+](=O)[O-])c3)o2)C(=O)NCCCN2CCOCC2)cc1 the results were SMARCA2 activ inactive, SR-BI DiI-HDL act inactive, Vif inh inactive and SR-BI DiI inh 78.4.
`CC(=O)Nc1ccc(NC(=O)c2ccccc2F)cc1` gave SMARCA2 activ inactive, SR-BI DiI-HDL act inactive, Vif inh inactive, SR-BI DiI inh inactive and H9c2 TAG inh inactive.
Screening Cc1cc(C)nc(NS(=O)(=O)c2ccc(NS(=O)(=O)c3ccsc3)cc2)n1 returned SMARCA2 activ inactive, Vif inh 74 and H9c2 TAG inh inactive.
Screening CC12CCC(C(=O)NCCc3ccccc3)(OC1=O)C2(C)C (stereo unspecified) returned SMARCA2 activ inactive, SR-BI DiI-HDL act inactive, Vif inh 52 and SR-BI DiI inh inactive.
Screening Cn1c(=O)[nH]c(=O)c2c1nc([N+](=O)[O-])n2Cc1ccccc1 returned SMARCA2 activ inactive, SR-BI DiI-HDL act inactive, Vif inh 99, SR-BI DiI inh inactive and H9c2 TAG inh inactive.
O/N=C/c1ccc2ccccc2n1 was read as SMARCA2 activ inactive, SR-BI DiI-HDL act 82, Vif inh inactive, SR-BI DiI inh inactive and H9c2 TAG inh inactive.
Cc1ccc(N2N=C(c3ccc(F)cc3)CC2c2ccco2)cc1 (stereo unspecified) was read as SMARCA2 activ inactive, SR-BI DiI-HDL act inactive, Vif inh inactive, SR-BI DiI inh 79 and H9c2 TAG inh inactive.
For CC1(C)CC(=O)C(C=Nc2ccc(O)cc2)=C(O)C1 the results were SMARCA2 activ inactive, SR-BI DiI-HDL act inactive, Vif inh inactive and SR-BI DiI inh inactive.
`COc1ccccc1N1C(=O)CCC1(C#N)c1ccccc1` (stereo unspecified) gave SMARCA2 activ inactive, SR-BI DiI-HDL act inactive, Vif inh 69, SR-BI DiI inh inactive and H9c2 TAG inh inactive.
For C[C@@H]1CN([C@H](C)CO)S(=O)(=O)c2ccc(Br)cc2O[C@H]1CN(C)CC1CCOCC1 the results were SMARCA2 activ inactive.

Screening results as filed in PubChem BioAssay.
